Ten compounds from ChEMBL document CHEMBL2203191, “Synthesis and biological evaluation of new fluorine substituted derivatives as angiotensin II receptor antagonists with anti-hypertension and anti-tumor effects” (Bioorg Med Chem, 2012) can be followed below.

Data set [1] is described as follows: (§1) Displacement of [125I]Angiotensin-2 from angiotensin AT1 receptor in Sprague-Dawley rat VSMC after 60 mins by gamma counting. The method in brief: (§2)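 VSMCs from SD rat thoracic aorta, grown as explants in DMEM with 15% FBS; passages 3–7 used. Cells incubated with 0.1 nM [125I]Ang II and compound (1 × 10^-6 to 1 × 10^-12 M final) for 60 min at 37 °C. Nonspecific binding set with 1 µM Ang II. After PBS washes, cells lysed in 0.1 M NaOH and counted by gamma counter. IC50 obtained by regression of displacement curves; Ki = IC50/(1+[L]/Kd).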
In general terms: In a radioligand displacement assay an active substance lowers the binding of a labelled ligand.

For data set [2], the species on record is Rattus norvegicus. The data set is described as §1. The method in brief:
as §2

The subject of data set [3] is Rattus norvegicus. Nature of the data set: Cardiotoxicity in SHR rat assessed as effect on heart rate at 5 mg/kg, po. It counts as toxicity, organism-based. Details: dose 5 mg/kg, route oral. The settings on record: in vivo. A digest of the protocol:
(§3)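 Heart rate taken in SHR (250-300 g, 10 per group) given 5 or 10 mg/kg orally as a suspension in 0.5% sodium carboxymethyl cellulose, alongside a vehicle control. Monitored under sodium pentobarbital anesthesia (40 mg/kg ip) through a carotid arterial catheter and pressure transducer, continuously for over 10 h and again at 24 h.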

Data set [4] deals with Rattus norvegicus. Nature of the data set: Antihypertensive activity in SHR rat assessed as mean arterial pressure at 5 to 10 mg/kg, po. It counts as functional, organism-based. Conditions: Artery. The method in brief: (§4)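 SHR (250-300 g) or renal hypertensive rats (SD rats, 250-350 g, left renal artery fully ligated under sodium pentobarbital 40 mg/kg; SBP above 160 mmHg selected), 10 per group. Dosed orally at 5 or 10 mg/kg as a suspension in 0.5% sodium carboxymethyl cellulose; vehicle-only negative control. Rats under pentobarbital (40 mg/kg ip) with right carotid cannulated to a pressure transducer; MAP recorded continuously for over 10 h and again at 24 h.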

For data set [5], the system named is Rattus norvegicus. Nature of the data set: Cardiotoxicity in SHR rat assessed as effect on heart rate at 10 mg/kg, po. Details: dose 10 mg/kg, route oral. Conditions: in vivo. It counts as toxicity, organism-based. The method in brief:
as §3

Data set [6] has as its system Rattus norvegicus. Briefly: Antihypertensive activity in SHR rat assessed as decrease in mean arterial pressure at 10 mg/kg, po measured for 9 hrs after dosing. The settings on record: Artery. Details: dose 10 mg/kg. It counts as functional, organism-based. A digest of the protocol: as §4
Data set [7] concerns Rattus norvegicus. Briefly: Antihypertensive activity in Sprague-Dawley rat renal hypertensive model assessed as decrease in mean arterial pressure at 10 mg/kg, po. It counts as functional, organism-based. Further details: dose 10 mg/kg. Conditions: Artery. A digest of the protocol: as §4
In data set [8] the test system is Rattus norvegicus. Briefly: Antihypertensive activity in SHR rat assessed as decrease in mean arterial pressure at 10 mg/kg, po. It counts as functional, Artery. A digest of the protocol:
as §4

Data set [9] concerns Rattus norvegicus. Briefly: Antihypertensive activity in SHR rat assessed as decrease in mean arterial pressure at 10 mg/kg, po after 3 hrs. It counts as functional, Artery. A digest of the protocol:
as §4

In data set [10] the test system is Rattus norvegicus. Briefly: Antihypertensive activity in SHR rat assessed as decrease in mean arterial pressure at 5 mg/kg, po after 3 hrs. It counts as functional, Artery. A digest of the protocol: as §4
The subject of data set [11] is Rattus norvegicus. Nature of the data set: Antihypertensive activity in SHR rat assessed as decrease in mean arterial pressure at 5 to 10 mg/kg, po measured for 8 hrs after dosing. Conditions: Artery. It counts as functional, organism-based. The method in brief: as §4
Data set [12] deals with LNCaP. Briefly: Cytotoxicity against human LNCAP cells assessed as cell viability at 10 uM after 24 to 96 hrs by MTT assay. It counts as cell-based. A digest of the protocol: (§5)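 LNCaP cells (1 × 10^5 per well) grown overnight at 37 °C, 5% CO2, then exposed to compound at 10 µM, with or without Ang II (1 × 10^-7 M). Control got medium with 0.05% v/v DMSO. MTT (5 mg/mL stock) added after 24, 48, 72 or 96 h and incubated 4 h at 37 °C; formazan dissolved in DMSO and read at 570 nm.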
Background: Tetrazolium assays rely on reduction of a dye to a coloured formazan, in cell work by metabolically active cells.

For data set [13], the system named is Rattus norvegicus. Briefly: Antihypertensive activity in SHR rat assessed as decrease in mean arterial pressure at 10 mg/kg, po after 24 hrs. Conditions: Artery. Further details: dose 10 mg/kg. It counts as functional, organism-based. A digest of the protocol: as §4
Data set [14] concerns Rattus norvegicus. Nature of the data set: Antihypertensive activity in Sprague-Dawley rat renal hypertensive model assessed as decrease in mean arterial pressure at 5 mg/kg, po. It counts as functional, organism-based. Details: dose 5 mg/kg. The settings on record: Artery. The method in brief: as §4
The subject of data set [15] is Rattus norvegicus. Briefly: Antihypertensive activity in SHR rat assessed as decrease in mean arterial pressure at 5 mg/kg, po. It counts as functional, Artery. A digest of the protocol:
as §4

Data set [16] has as its system LNCaP. Briefly: Antitumor activity against human LNCAP cells xenografted in athymic nude mouse assessed as relative tumor volume at 5 mg/kg/day dosed on day 8 measured at 4 weeks post implantation by caliper measurement (reference value: 28.34 +/-2.05). It counts as functional.
For data set [17], the system named is LNCaP. Nature of the data set: Antitumor activity against human LNCAP cells xenografted in athymic nude mouse assessed as relative tumor volume at 10 mg/kg/day dosed on day 8 measured at 4 weeks post implantation by caliper measurement (reference value: 28.34 +/-2.05). It counts as functional.
For data set [18], the system named is LNCaP. Nature of the data set: Antiproliferative activity against human LNCAP cells assessed as reduction in Ang-2-induced increase in cell viability at 10 uM after 24 to 96 hrs by MTT assay. It counts as functional, cell-based. A digest of the protocol: as §5
Data set [19] concerns Rattus norvegicus. Nature of the data set: Antihypertensive activity in SHR rat assessed as decrease in mean arterial pressure at 5 to 10 mg/kg, po after 3 to 5 hrs. It counts as functional, organism-based. The settings on record: Artery. A digest of the protocol:
as §4

Data set [20] relates to Rattus norvegicus. Nature of the data set: Antihypertensive activity in SHR rat assessed as decrease in mean arterial pressure at 10 mg/kg, po measured for 7 hrs after dosing. It counts as functional, organism-based. Further details: dose 10 mg/kg. Conditions: Artery. The method in brief:
as §4

Active and inactive are the calls of the source. The rule behind the calls is not given here.

As a reminder, the IC50 is the point on the concentration scale where inhibition reaches its midpoint. Lower therefore signals higher potency. For orientation: Ki means a dissociation constant, usually derived from enzyme kinetics or from competition with a known ligand. A higher Ki goes with lower affinity. Regarding `CCCCC1=NC2(CCCC2)C(=O)N1Cc1ccc(-c2ccccc2-c2nnn[nH]2)cc1` [IRBESARTAN], in data set [1], the concentration for half-maximal inhibition (IC50) stood at 3.11 nM and affinity was put at a Ki of 2.75 nM. Besides, in [2], the inhibition result was “Dose-dependent effect”.
In the case of `CCCCc1nc(Cl)c(C(=O)O)n1Cc1ccc(-c2ccc(F)cc2C(=O)O)cc1`, in data set [1], the half-inhibitory concentration (IC50) turned out to be 26.1 nM and the inhibition constant (Ki) is 17.6 nM. The inhibition result in data set [2] was “Dose-dependent effect”. In [3], the Activity entry was “Non-toxic”. Also, the outcome in [4] was inactive. Also, the Activity result in data set [5] is given as “Non-toxic”.
In [1], `CCCCc1nc(Cl)c(C(=O)O)n1Cc1ccc(-c2cc(F)c(F)cc2C(=O)O)cc1` showed a 50% inhibitory concentration (IC50) of 13.5 nM and an inhibition constant (Ki) of 9.11 nM. Moreover, in data set [2], the inhibition entry was “Dose-dependent effect”. In [3], the Activity entry is “Non-toxic”. For the same compound, the result in data set [4] was inactive. Moreover, the Activity result in data set [5] is reported as “Non-toxic”.
Turning to `CCCCC1=NC2(CCCC2)C(=O)N1Cc1ccc(-c2ccc(F)cc2C(=O)O)cc1`, in [1], the half-inhibitory concentration (IC50) worked out at 9.98 nM and the Ki stood at 6.75 nM. Also, the inhibition entry in data set [2] is “Dose-dependent effect”. Besides, the Activity entry in [3] was “Non-toxic”. The result in data set [4] was inactive. The Activity result in data set [5] is recorded as “Non-toxic”.
Regarding `CCCCC(=O)N(Cc1ccc(-c2ccccc2-c2nnn[nH]2)cc1)[C@H](C(=O)O)C(C)C` [VALSARTAN], the result in data set [6] and in data set [7] was Active. In [1], this compound displayed an IC50 of 2.64 nM. Also, the Ki in data set [1] was 2.08 nM. In addition, the inhibition result in data set [2] is “Dose-dependent effect”. Moreover, the Activity in data set [8] was 28 mmHg; in data set [5], “Non-toxic”.
Consider `CCCCc1nc(Cl)c(C(=O)O)n1Cc1ccc(-c2cc(F)ccc2C(=O)O)cc1`, for which the Activity in data set [9] was 32 mmHg; in data set [3], “Non-toxic”; in [10], 23 mmHg; in [5], “Non-toxic”. The compound also gave a 50% inhibitory concentration (IC50) in data set [1] of 13.6 nM. Besides, the inhibitory constant (Ki) in data set [1] stood at 9.17 nM. Besides, in data set [2], the inhibition entry is “Dose-dependent effect”. For the same compound, the outcome in data set [7] and in data set [11] was Active.
For `CCCCc1nc(Cl)c(CO)n1Cc1ccc(-c2ccccc2-c2nn[nH]n2)cc1` [LOSARTAN], the Activity entry in data set [12] and in data set [5] was “Non-toxic” throughout.
In turn, `CCCC(=O)N(Cc1ccc(-c2ccc(F)cc2C(=O)O)cc1)[C@H](C(=O)O)C(C)C` showed a half-inhibitory concentration (IC50) in [1] of 0.584 nM. The compound also showed an inhibition constant Ki in [1] of 0.42 nM. Besides, the inhibition result in [2] is “Dose-dependent effect”. Moreover, the result in [13], in [14], in data set [7], in [18] and in data set [19] was Active. In addition, the Activity result in [3] is “Non-toxic”; in data set [15] it was 27 mmHg; in data set [12], “Non-toxic”; in data set [8], 42 mmHg; in [5] it was “Non-toxic”. The Ratio in [16] worked out at 17.44; in data set [17], 12.39.
On to `CCCCc1nc(Cl)c(CO)n1Cc1ccc(-c2ccccc2-c2nnn[nH]2)cc1` [LOSARTAN], for which the outcome in data set [20], in [7] and in data set [18] was Active. This compound displayed a concentration for half-maximal inhibition (IC50) in data set [1] of 1.64 nM. In data set [1], this compound registered a Ki of 1.41 nM. In [2], the inhibition entry was “Dose-dependent effect”. Further, the Ratio is 21.44 in data set [16] and 15.75 in data set [17]. For the same compound, in [8], the Activity is 27 mmHg.
As for `CCCCc1nc(Cl)c(CO)n1Cc1ccc(-c2ccc(F)cc2C(=O)O)cc1`, in data set [1], the half-maximal inhibitory concentration (IC50) is 4.11 nM. In data set [1], this compound showed an inhibition constant (Ki) of 3.78 nM. In data set [2], the inhibition result was “Dose-dependent effect”. Further, the Activity result is recorded as “Non-toxic” in [3], 18 mmHg in data set [15], 25 mmHg in data set [8] and “Non-toxic” in data set [5]. Further, the outcome in data set [7] and in data set [11] was Active.
